Key:
Assay type in all cases: functional
[1] = tested on: Escherichia coli; assay: Antibacterial activity against Escherichia coli K12 PhoU wild type W3110 assessed as cell count at 100 ug/ml
[2] = tested on: Escherichia coli; assay: Antibacterial activity against Escherichia coli K12 PhoU wild type W3110 assessed as cell count in log phase at 100 ug/ml after 1 day
Procedure, shortened: (§1)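 Log-phase or stationary-phase cultures exposed to ampicillin 100 μg/ml in MOPS minimal medium (pH 5.0) at 37°C without shaking, for 5 h up to 10 days. Aliquots were taken at each time point, washed in saline and plated on LB plates for viable CFU/ml.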

[3] = tested on: Escherichia coli; assay: Antibacterial activity against Escherichia coli K12 containing deletion deltaphoB mutant assessed as cell count in log phase at 100 ug/ml after 24 hrs
Procedure, shortened: (§2)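 Deletion mutants were made by the Datsenko–Wanner method. Log-phase or stationary-phase cultures were exposed to ampicillin at 100 μg/ml. CFU/ml was determined at the start and after 5, 24 and 72 h of exposure.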

[4] = tested on: Escherichia coli; assay: Antibacterial activity against Escherichia coli K12 PhoU wild type W3110 at 25 ug/ml after 48 hrs by disc diffusion method
Procedure, shortened: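 Kirby-Bauer disc assay. Log-phase LB broth culture (10⁸ bacteria) was spread on LB agar for confluent growth. 7 mm nitrocellulose discs soaked in antibiotic solution at the listed concentration were placed on the agar. Inhibition zone diameter (mm) was measured after 48 h at 37°C.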

[5] = tested on: Escherichia coli; assay: Antibacterial activity against Escherichia coli K12 PhoU wild type W3110 assessed as cell count in log phase at 100 ug/ml after 1 week; procedure, shortened: as §1
[6] = tested on: Escherichia coli; assay: Antibacterial activity against Escherichia coli K12 PhoU wild type W3110 assessed as cell count in log phase at 100 ug/ml after 5 hrs; procedure, shortened: as §1
[7] = tested on: Escherichia coli; assay: Antibacterial activity against Escherichia coli K12 PhoU wild type W3110 assessed as cell count in log phase at 100 ug/ml after 3 days; procedure, shortened: as §1
[8] = tested on: Escherichia coli; assay: Antibacterial activity against Escherichia coli K12 containing deletion deltaphoU mutant assessed as cell count in stationary phase at 100 ug/ml after 1 day
Procedure, shortened: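 Wild-type W3110-derived deletion mutants were made by the Datsenko–Wanner method. Log-phase or stationary-phase cultures were exposed to ampicillin 100 μg/ml in MOPS minimal medium at pH 5.0, at 37°C without shaking. Aliquots were taken at set times, washed in saline and plated on LB for viable CFU/ml.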

[9] = tested on: Escherichia coli; assay: Antibacterial activity against Escherichia coli K12 mutant JHU313 containing plasmid vector at 25 ug/ml after 48 hrs by disc diffusion method
Procedure, shortened: (§3)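 Kirby-Bauer paper-disc assay: log-phase E. coli (10⁸ bacteria) grown in LB broth, spread on LB agar for confluent growth; 7 mm nitrocellulose discs soaked with antibiotic solution at the listed concentration (μg/ml) placed on surface; incubated 37°C for 48 h; diameter of growth-inhibition zone measured in mm. Strain is the phoU transposon mutant transformed by electroporation with empty vector control.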

[10] = tested on: Escherichia coli; assay: Antibacterial activity against Escherichia coli K12 containing deletion deltahipA mutant assessed as cell count in stationary phase at 100 ug/ml after 5 hrs; procedure, shortened: as §2
[11] = tested on: Escherichia coli; assay: Antibacterial activity against Escherichia coli K12 mutant JHU313 at 6 ug/ml after 48 hrs by disc diffusion method
Procedure, shortened: (§4)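 Kirby-Bauer disc assay: log-phase LB culture was spread on LB agar for confluent growth. 7-mm nitrocellulose discs were soaked in antibiotic at the listed concentration and placed on the agar. After 48 h at 37°C, the diameter of the inhibition zone was measured in mm.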

[12] = tested on: Escherichia coli; assay: Antibacterial activity against Escherichia coli K12 PhoU wild type W3110 assessed as cell count in stationary phase at 100 ug/ml after 5 days; procedure, shortened: as §1
[13] = tested on: Escherichia coli; assay: Antibacterial activity against Escherichia coli K12 containing deletion deltahipA mutant assessed as cell count in log phase at 100 ug/ml after 24 hrs; procedure, shortened: as §2
[14] = tested on: Escherichia coli; assay: Antibacterial activity against Escherichia coli K12 PhoU wild type W3110 assessed as cell count in log phase at 100 ug/ml after 10 days
Procedure, shortened: (§5)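 Log-phase or stationary-phase cultures were exposed to ampicillin (100 μg/ml) or norfloxacin (3 μg/ml) in MOPS minimal medium, pH 5.0, at 37°C without shaking, for 5 h to 10 days. Aliquots were saline-washed and plated on LB for CFU/ml.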

[15] = tested on: Escherichia coli; assay: Antibacterial activity against Escherichia coli K12 containing PhoU mutant assessed as cell count in log phase at 3 ug/ml after 1 day; procedure, shortened: as §5
[16] = tested on: Escherichia coli; assay: Antibacterial activity against Escherichia coli K12 mutant JHU313 at 0.5 ug/ml after 48 hrs by disc diffusion method; procedure, shortened: as §4
[17] = tested on: Escherichia coli; assay: Antibacterial activity against Escherichia coli K12 mutant JHU313 containing plasmid vector at 2 ug/ml after 48 hrs by disc diffusion method; procedure, shortened: as §4
[18] = tested on: Escherichia coli; assay: Antibacterial activity against Escherichia coli K12 PhoU wild type W3110 assessed as cell count in log phase at 3 ug/ml after 5 days; procedure, shortened: as §5
[19] = tested on: Escherichia coli; assay: Antibacterial activity against Escherichia coli K12 containing deletion deltaphoU mutant assessed as cell count in log phase at 3 ug/ml after 1 day
Procedure, shortened: (§6)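 Log-phase or stationary-phase cultures of the ΔphoU deletion mutant (Datsenko–Wanner construction) were exposed to norfloxacin 3 μg/ml in MOPS minimal medium, pH 5.0, at 37°C without shaking, for up to 10 days. Sampled aliquots were washed in saline and plated on LB agar for CFU/ml.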

[20] = tested on: Escherichia coli; assay: Antibacterial activity against Escherichia coli K12 containing PhoU mutant assessed as cell count in stationary phase at 3 ug/ml after 5 days; procedure, shortened: as §5
[21] = tested on: Escherichia coli; assay: Antibacterial activity against Escherichia coli K12 mutant JHU313 containing plasmid vector at 4 ug/ml after 48 hrs by disc diffusion method; procedure, shortened: as §3
[22] = tested on: Escherichia coli; assay: Antibacterial activity against Escherichia coli K12 PhoU wild type W3110 assessed as cell count in log phase at 3 ug/ml after 1 day; procedure, shortened: as §5
[23] = tested on: Escherichia coli; assay: Antibacterial activity against Escherichia coli K12 containing PhoU mutant assessed as cell count in log phase at 3 ug/ml after 1 week; procedure, shortened: as §5
[24] = tested on: Escherichia coli; assay: Antibacterial activity against Escherichia coli K12 PhoU wild type W3110 at 0.1 ug/ml after 48 hrs by disc diffusion method
Procedure, shortened: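 Kirby-Bauer disc assay. Log-phase LB culture (10⁸ bacteria) was spread for confluent growth on LB agar. 7 mm nitrocellulose discs soaked in antibiotic at the listed concentrations were laid on the agar. Inhibition zone diameter (mm) was measured after 48 h at 37°C.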

[25] = tested on: Escherichia coli; assay: Antibacterial activity against Escherichia coli K12 containing deletion deltaphoU mutant assessed as cell count in stationary phase at 3 ug/ml after 1 day; procedure, shortened: as §6
[26] = tested on: Escherichia coli; assay: Antibacterial activity against Escherichia coli K12 PhoU wild type W3110 assessed as cell count in log phase at 3 ug/ml after 10 days; procedure, shortened: as §5
[27] = tested on: Escherichia coli; assay: Antibacterial activity against Escherichia coli K12 containing PhoU mutant assessed as cell count in stationary phase at 3 ug/ml after 3 days; procedure, shortened: as §5
[28] = tested on: Escherichia coli; assay: Antibacterial activity against Escherichia coli K12 PhoU wild type W3110 assessed as cell count in log phase at 3 ug/ml after 3 days; procedure, shortened: as §5
[29] = tested on: Escherichia coli; assay: Antibacterial activity against Escherichia coli K12 containing deletion deltaphoU mutant assessed as cell count in log phase at 3 ug/ml after 1 week; procedure, shortened: as §6
[30] = tested on: Escherichia coli; assay: Antibacterial activity against Escherichia coli K12 containing deletion deltaphoU mutant assessed as cell count in stationary phase at 3 ug/ml after 5 hrs; procedure, shortened: as §6

## CC1(C)S[C@@H]2[C@H](NC(=O)[C@H](N)c3ccccc3)C(=O)N2[C@H]1C(=O)O [AMPICILLIN]
[1]
  CFU: 5 10^7/ml
[2]
  CFU: 10 mL⁻¹
[3]
  CFU: 1 10^2/ml
[4]
  inhibition zone (IZ): 28 mm
[5]
  CFU: 0 mL⁻¹
[6]
  CFU: 3 10^3/ml
[7]
  CFU: 0 mL⁻¹
[8]
  CFU: 7 10^6/ml
[9]
  inhibition zone (IZ): 40 mm
[10]
  CFU: 6 10^9/ml
[11]
  inhibition zone (IZ): 30 mm
[12]
  CFU: 3 10^7/ml
[13]
  CFU: 1 10^3/ml
[14]
  CFU: 0 mL⁻¹

## CCn1cc(C(=O)O)c(=O)c2cc(F)c(N3CCNCC3)cc21 [NORFLOXACIN]
[15]
  CFU: 4 10^5/ml
[16]
  inhibition zone (IZ): 30 mm
[17]
  inhibition zone (IZ): 40 mm
[18]
  CFU: 7 10^2/ml
[19]
  CFU: 1 10^6/ml
[20]
  CFU: 0 mL⁻¹
[21]
  inhibition zone (IZ): 44 mm
[22]
  CFU: 4 10^6/ml
[23]
  CFU: 0 mL⁻¹
[24]
  inhibition zone (IZ): 24 mm
[25]
  CFU: 2 10^8/ml
[26]
  CFU: 0 mL⁻¹
[27]
  CFU: 2 10^5/ml
[28]
  CFU: 5 10^4/ml
[29]
  CFU: 0 mL⁻¹
[30]
  CFU: 6 10^8/ml
